Reference: ChEMBL document CHEMBL1157173, “Isocoumarin-based inhibitors of pancreatic cholesterol esterase” (Bioorg Med Chem, 2008)

Assay: Binding affinity to pig pancreatic cholesterol esterase
Set-up: species or system Sus scrofa
Summary of the method: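 Porcine enzyme assayed in 0.1 M Hepes, pH 7, with 6 mM taurocholate and 1 mM p-nitrophenylbutyrate substrate; hydrolysis followed at 405 nm. Inhibition constants derived from double reciprocal and Dixon plots, and for high-affinity inhibitors from Straus-Goldstein plots.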

| Compound | Ki |
| --- | --- |
| Nc1ccc2c(Cl)c(OCCBr)oc(=O)c2c1 | 26 µM |
| O=c1oc(OCCBr)cc2ccc([N+](=O)[O-])cc12 | 50 µM |
| Nc1ccc2cc(OCCBr)oc(=O)c2c1 | > 100 µM |
| O=C(c1c(OCCC2CCCCC2)oc(=O)c2ccccc12)C(F)(F)F | 73 µM |
| O=C(c1c(OCC2CCCCC2)oc(=O)c2ccccc12)C(F)(F)F | > 100 µM |
| COc1oc(=O)c2cc([N+](=O)[O-])ccc2c1Cl | 19 µM |
| O=c1oc(OCCCBr)cc2ccc([N+](=O)[O-])cc12 | 33 µM |
| O=c1oc(OCCCCCC2CCCCC2)c(Cl)c2ccccc12 | 62 µM |
| O=c1oc(OCCC2CCCCC2)cc2ccc([N+](=O)[O-])cc12 | > 100 µM |
| COc1oc(=O)c2cc(NC(=O)C3CCCCC3)ccc2c1Cl | > 25 µM |
| CCCOc1oc(=O)c2ccccc2c1C(=O)C(F)(F)F | > 25 µM |
| O=c1oc(OCC2CCCCC2)cc2ccc([N+](=O)[O-])cc12 | 54 µM |
| COc1oc(=O)c2cc(NC(=O)c3ccccc3)ccc2c1Cl | > 250 µM |

Stronger by Ki, values ahead:

| Ki | Compound |
| --- | --- |
| 17 µM | COc1oc(=O)c2cc(N)ccc2c1Cl |
| 0.95 µM | O=c1oc(OC2CCCC2)c(Cl)c2ccccc12 |
| 6.5 µM | CCCCOc1oc(=O)c2ccccc2c1Cl |
| 0.019 µM | O=c1oc(OCCCC2CCCC2)c(Cl)c2ccccc12 |
| 3.6 µM | CCCOc1oc(=O)c2ccccc2c1Cl |
| 1.8 µM | O=c1oc(OCC2CCCCC2)c(Cl)c2ccccc12 |
| 1.2 µM | O=c1oc(OCCC2CCCCC2)c(Cl)c2ccccc12 |
| 0.36 µM | O=c1oc(OCC2CCCC2)c(Cl)c2ccccc12 |
| 0.26 µM | O=c1oc(OCCC2CCCC2)c(Cl)c2ccccc12 |
| 1.6 µM | O=c1oc(OCCCBr)c(Cl)c2ccc([N+](=O)[O-])cc12 |
| 0.26 µM | O=c1oc(OCCBr)c(Cl)c2ccc([N+](=O)[O-])cc12 |
| 0.18 µM | O=c1oc(OCCCC2CCCCC2)c(Cl)c2ccccc12 |
| 0.19 µM | O=c1oc(OC2CCC(C3CCCCC3)CC2)c(Cl)c2ccccc12 (stereo not given) |
| 0.7 µM | O=c1oc(OCCC2CCCCC2)c(Cl)c2ccc([N+](=O)[O-])cc12 |
| 5.7 µM | O=c1oc(OCC2CCCCC2)c(Cl)c2ccc([N+](=O)[O-])cc12 |
| 0.011 µM | O=c1oc(OCCCCC2CCCCC2)c(Cl)c2ccccc12 |
| 1.2 µM | O=c1oc(OC2CCCCC2)c(Cl)c2ccccc12 |
